Test results taken from ChEMBL document CHEMBL3862011, “Neuroprotective effects of benzyloxy substituted small molecule monoamine oxidase B inhibitors in Parkinson's disease” (Bioorg Med Chem, 2016).
pIC50: −log10 of the molar value.

How the values were obtained:
[1] = biological target: T1, Amine oxidase [flavin-containing] A (Homo sapiens, UniProt P21397)
T1 sequence (P21397 whole entry): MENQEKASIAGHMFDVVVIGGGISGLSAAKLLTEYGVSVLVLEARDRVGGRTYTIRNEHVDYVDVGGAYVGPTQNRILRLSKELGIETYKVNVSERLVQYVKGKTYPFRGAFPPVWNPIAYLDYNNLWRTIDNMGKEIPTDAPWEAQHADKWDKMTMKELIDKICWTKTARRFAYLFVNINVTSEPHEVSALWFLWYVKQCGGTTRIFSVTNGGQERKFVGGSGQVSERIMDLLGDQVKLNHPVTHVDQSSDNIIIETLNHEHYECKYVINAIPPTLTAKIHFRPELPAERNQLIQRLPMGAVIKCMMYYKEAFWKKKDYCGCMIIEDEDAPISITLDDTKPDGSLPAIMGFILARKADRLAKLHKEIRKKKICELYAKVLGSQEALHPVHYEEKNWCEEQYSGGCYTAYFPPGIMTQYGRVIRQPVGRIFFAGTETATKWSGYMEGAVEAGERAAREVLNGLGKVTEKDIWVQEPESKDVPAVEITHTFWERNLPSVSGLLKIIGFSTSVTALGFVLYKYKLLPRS

[2] = Neuroprotective activity against rotenone-induced toxicity in rat PC12 cells assessed as cell survival at 20 uM preincubated for 24 hrs followed by rotenone addition measured after 24 hrs by MTT assay relative to control; type: functional; conditions: PC-12, read-out: Survival
Summary of the method: (§1)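 PC12 cells seeded 5×10^3/well, after 24 h given compound at 20 μM for 24 h at 37 °C, then exposed to 6-OHDA (40 μM) or rotenone (1 μM) for 24 h. […] Mean ± SEM of three independent experiments.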

[3] = Cytotoxicity against rat PC12 cells assessed as cell survival at 100 uM after 24 hrs by MTT assay relative to control; type: toxicity, PC-12; conditions: read-out: Survival
[4] = Cytotoxicity against rat PC12 cells assessed as cell survival at 20 uM after 72 hrs by MTT assay relative to control; type: toxicity, PC-12; conditions: read-out: Survival
[5] = Neuroprotective activity against 6-OHDA-induced toxicity in rat PC12 cells assessed as cell survival at 20 uM preincubated for 24 hrs followed by 6-OHDA addition measured after 24 hrs by MTT assay relative to control; type: functional; conditions: PC-12, read-out: Survival
Summary of the method: as §1

in vitro = conditions: PAMPA
[6] = biological target: T1, Amine oxidase [flavin-containing] A; assay: Inhibition of recombinant human MAO-A using kynuramine as substrate assessed as decrease in 4-hydroxyquinoline production incubated for 20 mins by fluorescence spectrophotometry

Structure (SMILES) | pIC50 [1] | viability at 20 µM [2] [%] | viability at 24 h, 100 µM [3] [%] | viability at 72 h, 20 µM [4] [%] | viability at 20 µM [5] [%] | Papp at 16 h, 100 ug/ml (in vitro) [×10⁻⁶ cm/s] | pIC50 [6]
O=c1ccoc2cc(OCc3ccc(F)cc3)ccc12 | 4.73 | 115 | 72.9 | 119 | 124 | – | –
O=C1OCc2cc(OCc3ccc(Cl)cc3)ccc21 | 5.44 | 113 | 86.7 | 85.7 | 137 | – | –
O=c1ccoc2cc(OCc3ccc(C(F)(F)F)cc3)ccc12 | 4.72 | 110 | 81.2 | 110 | 123 | – | –
O=C1CCOc2cc(OCc3ccc(Cl)cc3)ccc21 | – | 111 | 98.6 | 115 | 143 | – | –
O=C1CCc2ccc(OCc3cccc(Cl)c3)cc2N1 | < 4.00 | 110 | 76.1 | 97.2 | 121 | – | –
CC(=O)c1cccc(OCc2ccc(Cl)cc2)c1 | – | 109 | 117 | 102 | 132 | – | –
C#CCN[C@@H]1CCc2ccccc21 [RASAGILINE] | – | 109 | 86.9 | 101 | 135 | – | –
CC(=O)c1ccc(OCc2cccc(F)c2)cc1F | < 4.00 | 109 | 118 | 119 | 116 | – | –
CC1(C)CC(=O)c2ccc(OCc3ccc(F)cc3)cc2O1 | < 4.00 | 111 | 96.2 | 122 | 148 | 9.71 | –
CC(=O)c1ccc(OCc2ccc(F)cc2)cc1F | < 4.00 | 114 | 106 | 123 | 105 | – | –
O=C1OCc2cc(OCc3ccc(F)cc3)ccc21 | 5.88 | 114 | 64.9 | 89.7 | 116 | – | –
CC(=O)c1ccc(OCc2cccc(Cl)c2)cc1O | 4.32 | 93.3 | 110 | 112 | 134 | – | 4.75
O=C1CCCc2cc(OCc3ccc(Cl)cc3)ccc21 | 6.47 | 110 | 91.2 | 129 | 127 | – | –
O=C1CCc2ccc(OCc3cccc(Br)c3)cc2N1 | 4.31 | 134 | 80.2 | 108 | 112 | 8.89 | –
CC(=O)c1ccc(OCc2ccc(Cl)cc2)cc1O | 4.60 | 105 | 109 | 126 | 144 | 12.7 | –
Cc1c(C)c2ccc(OCc3cccc(F)c3)cc2oc1=O | – | 115 | 109 | 108 | 130 | – | –

Structure (SMILES) | pIC50 [1] | viability at 20 µM [2] [%] | viability at 24 h, 100 µM [3] [%] | viability at 72 h, 20 µM [4] [%] | viability at 20 µM [5] [%] | Papp at 16 h, 100 ug/ml (in vitro) [×10⁻⁶ cm/s] | pIC50 [6]
CC(=O)c1ccc(OCc2cccc(F)c2)cc1O | < 4.00 | 106 | 107 | 115 | 133 | 15.9 | 4.29
O=C1OCc2cc(OCc3ccc(C(F)(F)F)cc3)ccc21 | 5.03 | 111 | – | 87.2 | 125 | – | –
O=c1ccoc2cc(OCc3cccc(Cl)c3)ccc12 | 4.63 | 101 | 73.5 | 119 | 117 | – | –
O=C1CCCc2cc(OCc3ccc(F)cc3)ccc21 | 5.89 | 95.9 | 83.3 | – | 139 | – | –
O=c1ccoc2ccc(OCc3ccc(Cl)cc3)cc12 | 5.34 | 115 | 85 | 108 | 122 | – | –
CC(=O)c1ccc(OCc2cccc(Cl)c2)cc1F | < 4.00 | 112 | 108 | – | 133 | – | –
CC(=O)c1ccc(OCc2ccc(Cl)cc2)cc1F | 4.05 | 101 | 105 | 113 | 142 | – | –
CC(=O)c1ccc(OCc2ccc(F)cc2)cc1 | < 4.00 | 88.6 | 105 | 123 | 116 | – | –
CC(=O)c1ccc(OCc2cccc(Cl)c2)cc1 | 4.05 | 95.8 | 118 | 116 | 123 | – | –
CC(=O)c1ccc(OCc2ccc(F)cc2)cc1O | 4.36 | 98.3 | 101 | 109 | 144 | 13.5 | 5.43
Cc1c(C)c2ccc(OCc3ccc(Cl)cc3)cc2oc1=O | – | 119 | 106 | 104 | 114 | – | –
CC(=O)c1cccc(OCc2ccc(Br)cc2)c1 | 4.27 | 105 | 122 | 107 | 109 | – | –
O=c1ccoc2ccc(OCc3ccc(F)cc3)cc12 | 4.87 | 106 | 85.2 | 109 | 115 | – | –
CC1(C)CC(=O)c2ccc(OCc3ccc(Cl)cc3)cc2O1 | < 4.00 | 108 | 110 | 109 | 143 | – | –
Cc1c(C)c2ccc(OCc3ccc(F)c(F)c3)cc2oc1=O | – | 117 | 106 | 102 | 138 | – | –
